Columns and labels:
[1] = Inhibition of Pseudomonas aeruginosa PA0321 using Boc-Lys(trifluoroacetyl)-AMC as substrate preincubated for 30 mins followed by substrate addition measured after 60 mins by trypsin-based fluorescence assay
[2] = Inhibition of Pseudomonas aeruginosa PA1409 using Boc-Lys(trifluoroacetyl)-AMC as substrate preincubated for 30 mins followed by substrate addition measured after 60 mins by trypsin-based fluorescence assay
[3] = Inhibition of Pseudomonas aeruginosa PA3774 using Boc-Lys(trifluoroacetyl)-AMC as substrate preincubated for 30 mins followed by substrate addition measured after 60 mins by trypsin-based fluorescence assay
[4] = Inhibition of Bordetella HDAH using Boc-Lys(trifluoroacetyl)-AMC as substrate preincubated for 30 mins followed by substrate addition measured after 60 mins by trypsin-based fluorescence assay
Outline: (§1)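 Bacterial HDAH activity was measured by a fluorogenic assay in which the deacetylated substrate is converted to fluorescent dye by trypsin. Ki was calculated via Cheng-Prusoff from IC50 values, which were fitted to dose-response curves spanning 10 ligand concentrations.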

[5] = Inhibition of Alcaligenes HDAH using Boc-Lys(trifluoroacetyl)-AMC as substrate preincubated for 30 mins followed by substrate addition measured after 60 mins by trypsin-based fluorescence assay; outline: as §1
[6] = target: Histone deacetylase 1 (Homo sapiens, UniProt Q13547); assay: Inhibition of human HDAC1 using Boc-Lys(Ac)-AMC as substrate preincubated for 30 mins followed by substrate addition measured after 60 mins by trypsin-based fluorescence assay
Histone deacetylase 1, sequence (Q13547 whole entry): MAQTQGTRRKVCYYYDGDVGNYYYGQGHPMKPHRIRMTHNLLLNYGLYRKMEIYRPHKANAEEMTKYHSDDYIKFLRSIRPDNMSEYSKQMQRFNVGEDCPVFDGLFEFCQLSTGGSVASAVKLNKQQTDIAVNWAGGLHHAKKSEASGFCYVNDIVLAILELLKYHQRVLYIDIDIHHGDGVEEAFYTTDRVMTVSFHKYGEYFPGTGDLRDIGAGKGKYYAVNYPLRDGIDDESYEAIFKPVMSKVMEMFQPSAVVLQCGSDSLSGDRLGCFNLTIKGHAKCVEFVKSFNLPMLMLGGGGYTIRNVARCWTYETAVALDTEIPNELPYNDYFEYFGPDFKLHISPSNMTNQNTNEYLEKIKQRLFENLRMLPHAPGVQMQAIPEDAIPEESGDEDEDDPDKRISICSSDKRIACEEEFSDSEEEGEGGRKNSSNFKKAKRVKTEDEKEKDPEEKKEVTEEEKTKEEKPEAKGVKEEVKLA
Outline: (§2)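 Fluorogenic deacetylase assay with Boc-Lys(Ac)-AMC substrate. After a 30 min incubation, trypsin was added to convert the deacetylated substrate to the fluorescent dye.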

[7] = target: T1, Protein deacetylase HDAC6 (Homo sapiens, UniProt Q9UBN7); assay: Inhibition of human HDAC6 using Boc-Lys(Ac)-AMC as substrate preincubated for 30 mins followed by substrate addition measured after 60 mins by trypsin-based fluorescence assay; outline: as §2
T1 sequence (Q9UBN7 whole entry): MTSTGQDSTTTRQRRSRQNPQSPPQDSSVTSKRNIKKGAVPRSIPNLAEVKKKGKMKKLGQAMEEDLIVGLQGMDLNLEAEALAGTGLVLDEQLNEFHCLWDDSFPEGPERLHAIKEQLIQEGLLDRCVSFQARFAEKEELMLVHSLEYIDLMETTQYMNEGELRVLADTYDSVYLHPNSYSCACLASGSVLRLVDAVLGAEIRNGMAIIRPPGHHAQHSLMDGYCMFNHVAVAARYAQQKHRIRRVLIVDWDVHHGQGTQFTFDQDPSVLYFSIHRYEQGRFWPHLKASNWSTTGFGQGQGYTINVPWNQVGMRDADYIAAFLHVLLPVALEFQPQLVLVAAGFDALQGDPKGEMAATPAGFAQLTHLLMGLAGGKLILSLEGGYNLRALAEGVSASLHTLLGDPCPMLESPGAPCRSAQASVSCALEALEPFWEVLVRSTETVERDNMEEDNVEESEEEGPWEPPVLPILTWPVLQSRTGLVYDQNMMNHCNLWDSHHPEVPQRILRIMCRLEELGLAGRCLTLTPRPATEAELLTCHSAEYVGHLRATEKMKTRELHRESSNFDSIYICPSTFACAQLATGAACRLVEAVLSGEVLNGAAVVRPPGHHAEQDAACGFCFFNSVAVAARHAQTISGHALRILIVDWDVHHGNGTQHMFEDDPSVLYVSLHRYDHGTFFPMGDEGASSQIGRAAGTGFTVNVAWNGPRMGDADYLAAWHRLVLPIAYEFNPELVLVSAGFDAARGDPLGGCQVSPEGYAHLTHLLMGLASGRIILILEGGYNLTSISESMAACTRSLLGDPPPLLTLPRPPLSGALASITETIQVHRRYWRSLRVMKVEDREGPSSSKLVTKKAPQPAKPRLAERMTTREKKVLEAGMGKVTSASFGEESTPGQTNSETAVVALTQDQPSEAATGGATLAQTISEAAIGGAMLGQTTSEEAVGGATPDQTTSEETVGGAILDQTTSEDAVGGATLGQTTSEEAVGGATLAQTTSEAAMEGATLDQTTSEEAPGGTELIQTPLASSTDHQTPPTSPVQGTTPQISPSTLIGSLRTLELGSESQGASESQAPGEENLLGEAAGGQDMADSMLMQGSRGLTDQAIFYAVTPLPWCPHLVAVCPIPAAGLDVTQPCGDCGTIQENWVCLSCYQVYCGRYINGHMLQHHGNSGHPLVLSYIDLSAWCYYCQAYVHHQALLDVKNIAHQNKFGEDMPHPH

[8] = target: T2, Histone deacetylase 7 (Homo sapiens, UniProt Q8WUI4); assay: Inhibition of human HDAC7 using Boc-Lys(trifluoroacetyl)-AMC as substrate preincubated for 30 mins followed by substrate addition measured after 60 mins by trypsin-based fluorescence assay
T2 sequence (Q8WUI4 whole entry): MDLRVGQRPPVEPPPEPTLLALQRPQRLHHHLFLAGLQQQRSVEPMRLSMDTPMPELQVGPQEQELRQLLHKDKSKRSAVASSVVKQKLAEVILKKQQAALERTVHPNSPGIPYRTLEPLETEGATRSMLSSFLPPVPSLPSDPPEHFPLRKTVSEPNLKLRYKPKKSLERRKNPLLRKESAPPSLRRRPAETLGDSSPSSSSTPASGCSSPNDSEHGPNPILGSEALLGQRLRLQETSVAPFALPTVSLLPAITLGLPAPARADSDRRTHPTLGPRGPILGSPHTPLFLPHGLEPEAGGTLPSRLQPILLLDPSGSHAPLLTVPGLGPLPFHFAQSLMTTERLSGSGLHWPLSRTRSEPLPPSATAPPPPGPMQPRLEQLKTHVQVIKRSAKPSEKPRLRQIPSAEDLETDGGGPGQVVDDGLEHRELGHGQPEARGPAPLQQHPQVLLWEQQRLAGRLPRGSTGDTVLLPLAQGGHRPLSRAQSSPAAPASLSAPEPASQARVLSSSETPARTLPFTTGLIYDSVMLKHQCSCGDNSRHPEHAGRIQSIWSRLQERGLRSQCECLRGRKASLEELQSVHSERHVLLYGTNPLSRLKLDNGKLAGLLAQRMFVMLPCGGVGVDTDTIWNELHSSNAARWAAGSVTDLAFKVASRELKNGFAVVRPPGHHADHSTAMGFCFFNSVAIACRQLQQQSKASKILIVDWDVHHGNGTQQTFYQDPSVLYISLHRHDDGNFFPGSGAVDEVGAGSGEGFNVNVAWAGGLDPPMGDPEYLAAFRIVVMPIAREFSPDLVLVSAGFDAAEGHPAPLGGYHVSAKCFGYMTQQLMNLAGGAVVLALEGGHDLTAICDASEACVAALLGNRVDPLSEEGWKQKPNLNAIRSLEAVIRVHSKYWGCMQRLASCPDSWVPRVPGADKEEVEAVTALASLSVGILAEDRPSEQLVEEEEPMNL
Outline: (§3)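 Boc-Lys(trifluoroacetyl)-AMC served as substrate in a fluorogenic activity assay. Trypsin was added after a 30 min incubation to release the fluorescent dye from the deacetylated product. IC50 values came from 10-point ligand dose-response curves and were converted to Ki by the Cheng-Prusoff relation.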

[9] = target: T3, Histone deacetylase 8 (Homo sapiens, UniProt Q9BY41); assay: Inhibition of human HDAC8 using Boc-Lys(trifluoroacetyl)-AMC as substrate preincubated for 30 mins followed by substrate addition measured after 60 mins by trypsin-based fluorescence assay; outline: as §3
T3 sequence (Q9BY41 whole entry): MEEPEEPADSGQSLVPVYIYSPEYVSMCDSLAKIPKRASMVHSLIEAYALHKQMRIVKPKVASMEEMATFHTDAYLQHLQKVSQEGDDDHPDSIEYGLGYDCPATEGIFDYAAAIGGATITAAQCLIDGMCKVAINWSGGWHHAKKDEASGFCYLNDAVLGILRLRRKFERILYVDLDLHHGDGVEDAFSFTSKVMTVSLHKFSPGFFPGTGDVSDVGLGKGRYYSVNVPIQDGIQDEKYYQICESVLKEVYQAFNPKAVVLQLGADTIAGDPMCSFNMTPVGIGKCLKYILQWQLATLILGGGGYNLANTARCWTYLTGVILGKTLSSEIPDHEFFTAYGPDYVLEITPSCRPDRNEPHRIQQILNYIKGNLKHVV

[10] = target: Histone deacetylase 4 (Homo sapiens, UniProt P56524); assay: Inhibition of human HDAC4 using Boc-Lys(trifluoroacetyl)-AMC as substrate preincubated for 30 mins followed by substrate addition measured after 60 mins by trypsin-based fluorescence assay
Histone deacetylase 4, sequence (P56524 whole entry): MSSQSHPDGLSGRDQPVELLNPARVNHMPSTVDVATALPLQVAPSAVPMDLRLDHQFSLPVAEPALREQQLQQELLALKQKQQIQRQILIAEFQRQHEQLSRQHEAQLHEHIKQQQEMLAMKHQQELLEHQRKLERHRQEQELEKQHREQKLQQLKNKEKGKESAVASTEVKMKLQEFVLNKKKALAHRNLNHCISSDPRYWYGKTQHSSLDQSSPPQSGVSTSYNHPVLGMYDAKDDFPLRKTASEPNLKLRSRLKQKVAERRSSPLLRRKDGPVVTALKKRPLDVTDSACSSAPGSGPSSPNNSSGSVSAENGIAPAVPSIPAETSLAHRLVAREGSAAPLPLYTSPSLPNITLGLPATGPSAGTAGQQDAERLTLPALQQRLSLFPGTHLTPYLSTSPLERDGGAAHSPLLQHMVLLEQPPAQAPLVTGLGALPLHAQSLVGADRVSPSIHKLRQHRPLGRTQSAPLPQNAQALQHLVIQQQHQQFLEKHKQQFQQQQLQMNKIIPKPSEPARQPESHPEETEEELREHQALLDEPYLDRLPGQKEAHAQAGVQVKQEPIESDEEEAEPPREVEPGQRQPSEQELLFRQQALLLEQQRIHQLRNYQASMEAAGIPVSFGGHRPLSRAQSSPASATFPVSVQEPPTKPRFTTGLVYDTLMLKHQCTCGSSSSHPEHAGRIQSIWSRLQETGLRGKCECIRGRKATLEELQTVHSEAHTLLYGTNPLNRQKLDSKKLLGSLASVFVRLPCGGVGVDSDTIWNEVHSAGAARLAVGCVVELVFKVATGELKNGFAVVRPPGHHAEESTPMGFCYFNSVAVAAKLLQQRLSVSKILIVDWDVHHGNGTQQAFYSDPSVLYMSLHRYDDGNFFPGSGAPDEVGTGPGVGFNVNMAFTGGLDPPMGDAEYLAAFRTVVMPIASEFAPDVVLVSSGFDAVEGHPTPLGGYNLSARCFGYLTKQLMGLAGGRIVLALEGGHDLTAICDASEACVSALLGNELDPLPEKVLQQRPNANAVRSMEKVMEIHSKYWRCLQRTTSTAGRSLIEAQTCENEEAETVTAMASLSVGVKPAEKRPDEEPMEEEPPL

[11] = target: Histone deacetylase 5 (Homo sapiens, UniProt Q9UQL6); assay: Inhibition of human HDAC5 using Boc-Lys(trifluoroacetyl)-AMC as substrate preincubated for 30 mins followed by substrate addition measured after 60 mins by trypsin-based fluorescence assay
Histone deacetylase 5, sequence (Q9UQL6 whole entry): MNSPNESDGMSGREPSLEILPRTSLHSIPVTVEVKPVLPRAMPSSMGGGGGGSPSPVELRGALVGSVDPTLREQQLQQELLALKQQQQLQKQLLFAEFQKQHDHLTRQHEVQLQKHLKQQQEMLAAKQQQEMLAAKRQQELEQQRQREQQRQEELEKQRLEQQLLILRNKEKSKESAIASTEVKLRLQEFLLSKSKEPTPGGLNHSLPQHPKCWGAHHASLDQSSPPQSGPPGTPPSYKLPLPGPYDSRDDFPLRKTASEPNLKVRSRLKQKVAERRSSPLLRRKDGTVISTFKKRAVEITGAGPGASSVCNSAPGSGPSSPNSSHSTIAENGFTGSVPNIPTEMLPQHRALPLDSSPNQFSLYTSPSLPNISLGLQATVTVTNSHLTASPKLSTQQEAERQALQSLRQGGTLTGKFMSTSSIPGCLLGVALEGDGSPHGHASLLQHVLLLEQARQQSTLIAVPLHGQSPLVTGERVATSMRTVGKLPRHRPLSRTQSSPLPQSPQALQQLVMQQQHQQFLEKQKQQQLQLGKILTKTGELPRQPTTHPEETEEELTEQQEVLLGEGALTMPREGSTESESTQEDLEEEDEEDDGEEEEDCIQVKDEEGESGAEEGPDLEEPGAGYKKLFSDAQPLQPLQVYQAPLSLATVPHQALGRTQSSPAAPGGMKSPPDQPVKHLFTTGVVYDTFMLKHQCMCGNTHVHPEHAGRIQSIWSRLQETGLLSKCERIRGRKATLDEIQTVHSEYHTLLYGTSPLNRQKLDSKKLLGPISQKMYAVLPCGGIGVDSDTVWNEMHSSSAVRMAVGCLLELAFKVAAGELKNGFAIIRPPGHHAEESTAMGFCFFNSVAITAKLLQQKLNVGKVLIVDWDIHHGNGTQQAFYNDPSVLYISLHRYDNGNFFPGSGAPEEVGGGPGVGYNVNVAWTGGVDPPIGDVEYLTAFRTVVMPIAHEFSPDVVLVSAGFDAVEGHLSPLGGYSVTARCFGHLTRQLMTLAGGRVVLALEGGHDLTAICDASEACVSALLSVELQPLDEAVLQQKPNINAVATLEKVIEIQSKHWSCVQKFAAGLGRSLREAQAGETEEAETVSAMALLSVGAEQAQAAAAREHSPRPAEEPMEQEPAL

For `COc1ccc(NC(=O)C(F)(F)C(F)(F)C(F)(F)C(F)(F)C(F)(F)C(F)(F)C(=O)NO)cc1`, the Ki [1] was 0.37 µM, the Ki [2] was greater than 50 µM and the Ki [3] was 1.2 µM. For the same molecule, the Ki [4] was 0.18 µM, the Ki [5] was 0.18 µM and the Ki [6] was greater than 50 µM. For the same molecule, the Ki [7] was greater than 50 µM, the Ki [8] was greater than 50 µM and the Ki [9] was greater than 50 µM. It also gave a Ki [10] greater than 50 µM and a Ki [11] greater than 50 µM.

`Cc1ccc(NC(=O)C(F)(F)C(F)(F)C(F)(F)C(F)(F)C(F)(F)C(F)(F)C(=O)NO)cc1C` showed a Ki [1] of 1.6 µM, a Ki [2] of 5.8 µM and a Ki [3] of 0.1 µM. The Ki [4] was 0.11 µM, the Ki [5] was 0.11 µM and the Ki [6] was 7 µM. It also gave a Ki [7] of 20 µM, a Ki [8] of 2.5 µM and a Ki [9] of 8.4 µM. It also gave a Ki [10] greater than 50 µM and a Ki [11] greater than 50 µM.

In the case of `Cc1cccc(NC(=O)C(F)(F)C(F)(F)C(F)(F)C(F)(F)C(F)(F)C(F)(F)C(=O)NO)c1`, the Ki [1] is reported as 0.27 µM, the Ki [2] is reported as 11 µM and the Ki [3] is reported as 0.092 µM. The Ki [4] was 0.45 µM, the Ki [5] was 0.45 µM and the Ki [6] was greater than 50 µM. For the same molecule, the Ki [7] was greater than 50 µM, the Ki [8] was greater than 50 µM and the Ki [9] was greater than 50 µM. It also gave a Ki [10] greater than 50 µM and a Ki [11] greater than 50 µM.

In the case of `O=C(NO)C(F)(F)C(F)(F)C(F)(F)C(F)(F)C(F)(F)C(F)(F)C(=O)Nc1cccc(Cl)c1`, the Ki [1] is reported as 0.073 µM, the Ki [2] is reported as 11 µM and the Ki [3] is reported as 0.046 µM. It also gave a Ki [4] of 0.17 µM, a Ki [5] of 0.17 µM and a Ki [6] greater than 50 µM. It also gave a Ki [7] greater than 50 µM, a Ki [8] greater than 50 µM and a Ki [9] greater than 50 µM. It also gave a Ki [10] greater than 50 µM and a Ki [11] greater than 50 µM.

`O=C(NO)C(F)(F)C(F)(F)C(F)(F)C(F)(F)C(F)(F)C(F)(F)C(=O)Nc1ccccc1Cl` showed a Ki [1] of 0.8 µM, a Ki [2] greater than 50 µM and a Ki [3] of 0.16 µM. It also gave a Ki [4] of 0.24 µM, a Ki [5] of 0.24 µM and a Ki [6] greater than 50 µM. The Ki [7] was greater than 50 µM, the Ki [8] was greater than 50 µM and the Ki [9] was greater than 50 µM. For the same molecule, the Ki [10] was greater than 50 µM and the Ki [11] was greater than 50 µM.

For `O=C(NO)C(F)(F)C(F)(F)C(F)(F)C(F)(F)C(F)(F)C(F)(F)C(=O)Nc1ccc(F)cc1`, the Ki [1] was 0.49 µM, the Ki [2] was greater than 50 µM and the Ki [3] was 0.46 µM. The Ki [4] was 0.33 µM, the Ki [5] was 0.33 µM and the Ki [6] was greater than 50 µM. It also gave a Ki [7] greater than 50 µM, a Ki [8] greater than 50 µM and a Ki [9] greater than 50 µM. For the same molecule, the Ki [10] was greater than 50 µM and the Ki [11] was greater than 50 µM.

`Cc1ccccc1NC(=O)C(F)(F)C(F)(F)C(F)(F)C(F)(F)C(F)(F)C(F)(F)C(=O)NO` showed a Ki [1] of 84 µM, a Ki [2] greater than 50 µM and a Ki [3] of 0.16 µM. The Ki [4] was 0.62 µM, the Ki [5] was 0.62 µM and the Ki [6] was greater than 50 µM. It also gave a Ki [7] greater than 50 µM, a Ki [8] greater than 50 µM and a Ki [9] greater than 50 µM. For the same molecule, the Ki [10] was greater than 50 µM and the Ki [11] was greater than 50 µM.

With `CN(C)c1ccc(NC(=O)C(F)(F)C(F)(F)C(F)(F)C(F)(F)C(F)(F)C(F)(F)C(=O)NO)cc1` the Ki [1] was greater than 50 µM, the Ki [2] was greater than 50 µM and the Ki [3] was 2.7 µM. For the same molecule, the Ki [4] was greater than 50 µM, the Ki [5] was greater than 50 µM and the Ki [6] was greater than 50 µM. The Ki [7] was greater than 50 µM, the Ki [8] was greater than 50 µM and the Ki [9] was greater than 50 µM. The Ki [10] was greater than 50 µM and the Ki [11] was greater than 50 µM.
